“And” between values parts separate entries of the source, which are not always exact repeats. Equal values may be shown once.
Columns and labels:
HEK-293T = experiment: Multiplex assay against HEK293T; assay type: toxicity, cell-based; details: human
How it was run: (§1)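 Compound was added to live cells that had been stained at seeding with Hoechst33342, BioTracker Green Microtubule Cytoskeleton Dye, MitoTracker Red and Annexin V Alexa Fluor 680, and imaging followed on a CQ1 microscope at 37°C and 5% CO2. CellPathfinder machine-learning gating divided cells into Hoechst high-intensity objects or normal cells, normal cells into healthy, pyknosed or fragmented nuclei, and pyknosed cells into mitotic or apoptotic. Tubulin, mitochondrial-mass and membrane-permeability phenotypes are per cents of healthy-nucleus cells.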

U2OS = experiment: Multiplex assay against U2OS; assay type: toxicity, cell-based; details: human; how it was run: as §1
[1] = 24 h, 1 µM, compound concentration 1 uM
[2] = 24 h, 10 µM, compound concentration 10 uM
[3] = 48 h, 1 µM, compound concentration 1 uM
[4] = 48 h, 10 µM, compound concentration 10 uM
[5] = 12 h, 1 µM, compound concentration 1 uM
[6] = 12 h, 10 µM, compound concentration 10 uM

CN(C)CCCn1cc(C2=C(c3c[nH]c4ccccc34)C(=O)NC2=O)c2ccccc21 [GF-109203]
Population Pyknosed Nuclei (%) (HEK-293T; [1]): 24.45% and 69.88%
Population Tubulin-Different-Phenotype (%) (HEK-293T; [1]): 17.62% and 12.2%
Population Apoptotic (%) (HEK-293T; [2]): 27.17% and 24.46%
Population Fragmented Nuclei (%) (HEK-293T; [2]): 2.62% and 2.48%
Population Hoechst High Intensity Objects (%) (HEK-293T; [2]): 0%
Population Membrane Permeable-Phenotype (%) (HEK-293T; [2]): 0%
Population Mitochondria Different-Phenotype (%) (HEK-293T; [2]): 40.74% and 16.67%
Population Mitotic Cells (%) (HEK-293T; [2]): 72.83% and 75.54%
Population Normal (%) (HEK-293T; [2]): 100%
Population Pyknosed Nuclei (%) (HEK-293T; [2]): 50.29% and 86.34%
Population Tubulin-Different-Phenotype (%) (HEK-293T; [2]): 84.57% and 50%
Total Cell Count (HEK-293T; [2]): 344 and 161
Population Apoptotic (%) (HEK-293T; [3]): 10.45% and 22.58%
Population Fragmented Nuclei (%) (HEK-293T; [3]): 0.57% and 1.08%
Population Healthy Nuclei (%) (HEK-293T; [3]): 84.04% and 48.92%
Population Hoechst High Intensity Objects (%) (HEK-293T; [3]): 0%
Population Membrane Permeable-Phenotype (%) (HEK-293T; [3]): 3.01% and 1.1%
Population Mitochondria Different-Phenotype (%) (HEK-293T; [3]): 32.1% and 38.46%
Population Mitotic Cells (%) (HEK-293T; [3]): 89.55% and 77.42%
Population Normal (%) (HEK-293T; [3]): 100%
Population Apoptotic (%) (HEK-293T; [4]): 45.68% and 29.41%
Population Fragmented Nuclei (%) (HEK-293T; [4]): 1.92% and 2.34%
Population Healthy Nuclei (%) (HEK-293T; [4]): 46.15% and 18.13%
Population Hoechst High Intensity Objects (%) (HEK-293T; [4]): 0% and 0.58%
Population Membrane Permeable-Phenotype (%) (HEK-293T; [4]): 1.39% and 9.68%
Population Mitochondria Different-Phenotype (%) (HEK-293T; [4]): 87.5% and 58.06%
Population Mitotic Cells (%) (HEK-293T; [4]): 54.32% and 70.59%
Population Normal (%) (HEK-293T; [4]): 100% and 99.42%
Population Pyknosed Nuclei (%) (HEK-293T; [4]): 51.92% and 79.53%
Total Cell Count (HEK-293T; [4]): 312 and 172
Population Apoptotic (%) (U2OS; [5]): 29.27% and 38.1%
Population Healthy Nuclei (%) (U2OS; [5]): 87.6% and 71.08%
Population Hoechst High Intensity Objects (%) (U2OS; [5]): 0%
Population Membrane Permeable-Phenotype (%) (U2OS; [5]): 1.47% and 5.52%
Population Mitotic Cells (%) (U2OS; [5]): 70.73% and 61.9%
Population Normal (%) (U2OS; [5]): 100%
Population Pyknosed Nuclei (%) (U2OS; [5]): 10.59% and 10.29%
Population Tubulin-Different-Phenotype (%) (U2OS; [5]): 1.77% and 1.38%
Total Cell Count (U2OS; [5]): 387 and 204
Population Apoptotic (%) (U2OS; [6]): 35.21% and 37.14%
Population Fragmented Nuclei (%) (U2OS; [6]): 1.16% and 5.8%
Population Healthy Nuclei (%) (U2OS; [6]): 78.32% and 68.84%
Population Hoechst High Intensity Objects (%) (U2OS; [6]): 0%
Population Membrane Permeable-Phenotype (%) (U2OS; [6]): 49.08% and 62.11%
Population Mitotic Cells (%) (U2OS; [6]): 64.79% and 62.86%
Population Normal (%) (U2OS; [6]): 100%
Population Pyknosed Nuclei (%) (U2OS; [6]): 20.52% and 25.36%
Population Tubulin-Different-Phenotype (%) (U2OS; [6]): 70.11% and 53.68%
Total Cell Count (U2OS; [6]): 346 and 138
Population Apoptotic (%) (U2OS; [1]): 38.98% and 53.33%
Population Healthy Nuclei (%) (U2OS; [1]): 87.5% and 70.09%
Population Hoechst High Intensity Objects (%) (U2OS; [1]): 0.19% and 0%
Population Membrane Permeable-Phenotype (%) (U2OS; [1]): 1.34% and 5.49%
Population Mitochondria Different-Phenotype (%) (U2OS; [1]): 0% and 15.85%
Population Mitotic Cells (%) (U2OS; [1]): 61.02% and 46.67%
Population Normal (%) (U2OS; [1]): 99.81% and 100%
Population Pyknosed Nuclei (%) (U2OS; [1]): 11.52% and 12.82%
Population Tubulin-Different-Phenotype (%) (U2OS; [1]): 0.89% and 2.44%
Total Cell Count (U2OS; [1]): 513 and 234
Population Apoptotic (%) (U2OS; [2]): 66.23% and 81.33%
Population Fragmented Nuclei (%) (U2OS; [2]): 2.13% and 6.99%
Population Healthy Nuclei (%) (U2OS; [2]): 51.98% and 40.56%
Population Hoechst High Intensity Objects (%) (U2OS; [2]): 0%
Population Membrane Permeable-Phenotype (%) (U2OS; [2]): 35.67% and 50%
Population Mitotic Cells (%) (U2OS; [2]): 33.77% and 18.67%
Population Normal (%) (U2OS; [2]): 100%
Population Pyknosed Nuclei (%) (U2OS; [2]): 45.9% and 52.45%
Population Tubulin-Different-Phenotype (%) (U2OS; [2]): 60.23% and 58.62%
Total Cell Count (U2OS; [2]): 329 and 143
Population Apoptotic (%) (U2OS; [3]): 41.25% and 46.51%
Population Healthy Nuclei (%) (U2OS; [3]): 88.82% and 68.86%
Population Hoechst High Intensity Objects (%) (U2OS; [3]): 0% and 0.34%
Population Membrane Permeable-Phenotype (%) (U2OS; [3]): 1.36% and 5.03%
Population Mitochondria Different-Phenotype (%) (U2OS; [3]): 0% and 16.08%
Population Mitotic Cells (%) (U2OS; [3]): 58.75% and 53.49%
Population Normal (%) (U2OS; [3]): 100% and 99.66%
Population Pyknosed Nuclei (%) (U2OS; [3]): 8.77% and 14.88%
Population Tubulin-Different-Phenotype (%) (U2OS; [3]): 0.99% and 3.02%
Population Apoptotic (%) (U2OS; [4]): 86.32% and 90.65%
Population Fragmented Nuclei (%) (U2OS; [4]): 6.15% and 9.46%
Population Healthy Nuclei (%) (U2OS; [4]): 28.62% and 18.24%
Population Hoechst High Intensity Objects (%) (U2OS; [4]): 0.31% and 0%
Population Mitochondria Different-Phenotype (%) (U2OS; [4]): 24.73% and 55.56%
Population Mitotic Cells (%) (U2OS; [4]): 13.68% and 9.35%
Population Normal (%) (U2OS; [4]): 99.69% and 100%
Population Pyknosed Nuclei (%) (U2OS; [4]): 65.23% and 72.3%
Population Tubulin-Different-Phenotype (%) (U2OS; [4]): 63.44% and 37.04%
Total Cell Count (U2OS; [4]): 326 and 148

Reference: ChEMBL document CHEMBL5724801, “EUbOPEN Chemogenomics Library - Multiplex” (2024)
